Reference: ChEMBL document CHEMBL5046237, “Identification of MRTX1133, a Noncovalent, Potent, and Selective KRASG12D Inhibitor” (J Med Chem, 2022)
Blank lines part the entries; values can stand above or below the compound they belong to.

Tests used:
[1] = Inhibition of human C-terminal Avi biotinylated tagged KRAS isoform 4B G12D mutant (1 to 169 residues) expressed in Escherichia coli measured after 1 hr by HTRF assay
[2] = target: GTPase KRas (Homo sapiens, UniProt P01116, G12D); experiment: Inhibition of KRAS G12D mutant in human AGS cells assessed as reduction in ERK phosphorylation measured after 3 hrs by In-Cell Western assay; type: cell-based
[3] = Binding affinity to human AviTEV6His-tagged KRAS isoform 4B G12D mutant (1 to 169 residues) expressed in Escherichia coli BL21 (DE3) assessed as dissociation constant by SPR analysis
[4] = target: GTPase KRas (Homo sapiens, UniProt P01116); experiment: Binding affinity to human AviTEV6His-tagged KRAS isoform 4B wild type (1 to 169 residues) expressed in Escherichia coli BL21 (DE3) assessed as dissociation constant by SPR analysis
In short: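 SPR measurement; where the KD fell beyond what the instrument can accurately determine, it was reported as an approximate value.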

[5] = In vivo inhibition of KRAS G12D mutant in CD-1 athymic nude-Foxn1nu mouse xenografted with human Panc 04.03 cells assessed as reduction in ERK phosphorylation in tumor lysates at 30 mg/kg, ip measured after 1 hr; type: functional; details: CD-1, Panc 04.03, Neoplasm
In short: (§1)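 The Panc 04.03 xenograft model received 30 mg/kg IP BID. Tumor pERK signal was measured 1 h and 12 h after the second dose. Mean pERK inhibition versus the vehicle cohort was assessed by two-tailed Student's t test with equal variance.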

[6] = Antitumor activity against human Panc 04.03 cells harboring KRAS G12D mutant xenografted in CD-1 nude-Foxn1 mouse assessed as inhibition of tumor growth at 3 mg/kg, ip administered twice a day; type: functional; details: Panc 04.03, ip
In short: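 Mice bearing Panc 04.03 (KRAS G12D) xenografts were dosed IP twice daily (BID) at 3, 10 or 30 mg/kg. Tumor volume was tracked against a vehicle cohort, and mean tumor volume differences were tested by two-tailed Student's t test assuming equal variance.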

[7] = tested on: AGS; experiment: cells; details: Homo sapiens, 72 h
[8] = Time during which free drug concentration exceeds IC50 for KRAS G12D mutant-mediated ERK phosphorylation in human Panc 04.03 cells xenografted CD-1 athymic nude-Foxn1nu mouse plasma at 30 mg/kg, ip; details: in vivo
[9] = Antitumor activity against human Panc 04.03 cells harboring KRAS G12D mutant xenografted in CD-1 nude-Foxn1 mouse assessed as tumor regression at 10 mg/kg, ip administered twice a day; details: Panc 04.03, ip
[10] = In vivo inhibition of KRAS G12D mutant in CD-1 athymic nude-Foxn1nu mouse xenografted with human Panc 04.03 cells assessed as reduction in ERK phosphorylation in tumor lysates at 30 mg/kg, ip measured after 12 hrs; type: functional; details: CD-1, Panc 04.03, Neoplasm; in short: as §1
[11] = tested on: MKN-1; experiment: Cytotoxicity against human MKN-1 cells harboring wild type KRAS assessed as reduction in cell viability measured after 3 days by 2D viability assay; details: MKN-1, 72 h
[12] = AUC (0 to 24 hrs) in CD-1 athymic nude-Foxn1nu mouse xenografted with human Panc 04.03 cells at 30 mg/kg, ip BID; type: ADME, organism-based; set-up: time < 24 hr, route intraperitoneal, dose 30 mg/kg; details: in vivo

Compound: Fc1ccc2cccc(-c3ncc4c(N5C[C@H]6CC[C@@H](C5)N6)nc(OCC56CCCN5CCC6)nc4c3F)c2c1F
IC50 [1]: 7 nM | IC50 [2]: 97 nM

Compound: CN1CCC[C@H]1COc1nc(N2CCOCC2)c2cnc(-c3cc(O)cc4ccccc34)c(F)c2n1
Kd [3]: 1500 nM | IC50 [1]: 12000 nM | Kd [4]: 560 nM

Compound: CN(C)CCOc1nc(N2C[C@H]3CC[C@@H](C2)N3)c2cnc(-c3cc(O)cc4ccccc34)c(F)c2n1
IC50 [1]: 70 nM | IC50 [2]: > 10000 nM

Compound: Fc1c(-c2cccc3cccc(Cl)c23)ncc2c(N3C[C@H]4CC[C@@H](C3)N4)nc(OCC34CCCN3CCC4)nc12
IC50 [1]: 15 nM | IC50 [2]: 190 nM

Compound: Cn1ccnc1CCOc1nc(N2C[C@H]3CC[C@@H](C2)N3)c2cnc(-c3cc(O)cc4ccccc34)c(F)c2n1
IC50 [1]: 30 nM | IC50 [2]: 3500 nM

Compound: CN1CCC[C@H]1COc1nc(N2C[C@H]3CC[C@@H](C2)N3)c2cnc(-c3cc(O)cc4ccccc34)c(F)c2n1
Kd [3]: 0.8 nM | IC50 [1]: 5 nM

IC50 [7]: 6 nM | T>IC50 [8]: 8 h
Compound: C#Cc1c(F)ccc2cc(O)cc(-c3ncc4c(N5C[C@H]6CC[C@@H](C5)N6)nc(OC[C@@]56CCCN5C[C@H](F)C6)nc4c3F)c12
inhibition in vivo at 30 mg/kg [5]: 62% | Kd [3]: 0.0002 nM | inhibition in vivo at 3 mg/kg [6]: 94% | tumor regression % at 10 mg/kg [9]: 62% | inhibition in vivo at 30 mg/kg [10]: 74% | IC50 [11]: > 3000 nM

Compound: Fc1c(-c2cccc3ccccc23)ncc2c(N3C[C@H]4CC[C@@H](C3)N4)nc(OCC34CCCN3CCC4)nc12
IC50 [1]: 360 nM | IC50 [2]: > 10000 nM

Compound: C#Cc1cccc2cc(O)cc(-c3ncc4c(N5C[C@H]6CC[C@@H](C5)N6)nc(OCC56CCCN5CCC6)nc4c3F)c12
IC50 [1]: < 2 nM | IC50 [2]: 14 nM

Compound: CN1CCC[C@H]1COc1nc(N2CCNCC2)c2cnc(-c3cccc4cccc(Cl)c34)c(F)c2n1
Kd [3]: 3500 nM | Kd [4]: 36000 nM

Compound: Fc1c(-c2cccc3cccc(F)c23)ncc2c(N3C[C@H]4CC[C@@H](C3)N4)nc(OCC34CCCN3CCC4)nc12
IC50 [1]: 12 nM | IC50 [2]: 380 nM

Compound: CN1CCN(c2nc(OC[C@@H]3CCCN3C)nc3c(F)c(-c4cc(O)cc5ccccc45)ncc23)CC1
Kd [3]: 8700 nM | IC50 [1]: 54000 nM | Kd [4]: 6200 nM

Compound: Oc1cc(-c2ncc3c(N4C[C@H]5CC[C@@H](C4)N5)nc(OCCN4C[C@@H]5C[C@H]4CO5)nc3c2F)c2ccccc2c1
IC50 [1]: 62 nM | IC50 [2]: 3000 nM

Compound: Oc1cc(-c2ncc3c(N4C[C@H]5CC[C@@H](C4)N5)nc(OCC45CCCN4CCC5)nc3c2F)c2c(Cl)cccc2c1
IC50 [1]: < 2 nM | IC50 [2]: 63 nM

Compound: C#Cc1c(F)ccc2cccc(-c3ncc4c(N5C[C@H]6CC[C@@H](C5)N6)nc(OCC56CCCN5CCC6)nc4c3F)c12
IC50 [1]: < 2 nM | AUC at 24 h [12]: 9500 ng·h/mL | IC50 [2]: 24 nM

Compound: Oc1cc(-c2ncc3c(N4CC5CCC(C4)N5)ncnc3c2F)c2ccccc2c1
IC50 [2]: > 10000 nM

Compound: Oc1cc(-c2ncc3c(N4C[C@H]5CC[C@@H](C4)N5)nc(OC[C@@]45CCCN4C[C@H](F)C5)nc3c2F)c2ccccc2c1
IC50 [1]: < 2 nM

Compound: CN(C)C1CN(c2nc(N3CC4CCC(C3)N4)c3cnc(-c4cc(O)cc5ccccc45)c(F)c3n2)C1
IC50 [1]: 69 nM | IC50 [2]: 1300 nM

Compound: OCc1cccc2cccc(-c3ncc4c(N5C[C@H]6CC[C@@H](C5)N6)nc(OCC56CCCN5CCC6)nc4c3F)c12
IC50 [1]: 79 nM | IC50 [2]: > 10000 nM

IC50 [1]: 980 nM
Compound: CN1CCC[C@H]1COc1nc(N2CCNCC2)c2cnc(-c3cc(O)cc4ccccc34)c(F)c2n1
Kd [3]: 190 nM

Compound: Oc1cc(-c2ncc3c(N4C[C@H]5CC[C@@H](C4)N5)nc(OCC45CCCN4CCC5)nc3c2F)c2ccccc2c1
IC50 [1]: < 2 nM | IC50 [2]: 270 nM

IC50 [1]: 2600 nM
Compound: CN1CCC[C@H]1COc1nc(N2CCCNCC2)c2cnc(-c3cc(O)cc4ccccc34)c(F)c2n1
Kd [3]: 420 nM

Compound: C#Cc1cccc2cccc(-c3ncc4c(N5C[C@H]6CC[C@@H](C5)N6)nc(OCC56CCCN5CCC6)nc4c3F)c12
IC50 [1]: 3 nM | IC50 [2]: 71 nM

Compound: CCc1cccc2cccc(-c3ncc4c(N5C[C@H]6CC[C@@H](C5)N6)nc(OCC56CCCN5CCC6)nc4c3F)c12
IC50 [1]: 6 nM | IC50 [2]: 200 nM

IC50 [1]: 68 nM
Compound: CN1CCC[C@H]1COc1nc(N2CC3CCC2CN3)c2cnc(-c3cc(O)cc4ccccc34)c(F)c2n1 (stereo partly specified)
Kd [3]: 9 nM

Compound: COc1cccc2cccc(-c3ncc4c(N5C[C@H]6CC[C@@H](C5)N6)nc(OCC56CCCN5CCC6)nc4c3F)c12
IC50 [1]: 86 nM | IC50 [2]: 1200 nM

Compound: Oc1cc(-c2ncc3c(N4C[C@H]5CC[C@@H](C4)N5)nc(OC[C@]45CCCN4C[C@@H](F)C5)nc3c2F)c2ccccc2c1
IC50 [1]: < 2 nM

Compound: Cc1cccc2cccc(-c3ncc4c(N5C[C@H]6CC[C@@H](C5)N6)nc(OCC56CCCN5CCC6)nc4c3F)c12
IC50 [1]: 45 nM | IC50 [2]: 2500 nM

Compound: Fc1ccc2cccc(-c3ncc4c(N5C[C@H]6CC[C@@H](C5)N6)nc(OCC56CCCN5CCC6)nc4c3F)c2c1
IC50 [1]: 27 nM | IC50 [2]: 370 nM

IC50 [1]: 310 nM
Compound: CN1CCC[C@H]1COc1nc(N2CC3CC(C2)N3)c2cnc(-c3cc(O)cc4ccccc34)c(F)c2n1 (mixture of isomers)
Kd [3]: 73 nM

IC50 [1]: 2100 nM
Compound: CC1CN(c2nc(OC[C@@H]3CCCN3C)nc3c(F)c(-c4cc(O)cc5ccccc45)ncc23)CCN1 (mixture of isomers)
Kd [3]: 380 nM

IC50 [1]: 1500 nM
Compound: CC1CNCCN1c1nc(OC[C@@H]2CCCN2C)nc2c(F)c(-c3cc(O)cc4ccccc34)ncc12 (mixture of isomers)
Kd [3]: 280 nM

IC50 [1]: 650 nM
Compound: CN1CCC[C@H]1COc1nc(N2CC3CC2CN3)c2cnc(-c3cc(O)cc4ccccc34)c(F)c2n1 (mixture of isomers)
Kd [3]: 96 nM

Compound: O=C1CCC2(COc3nc(N4CC5CCC(C4)N5)c4cnc(-c5cc(O)cc6ccccc56)c(F)c4n3)CCCN12 (racemic)
IC50 [1]: 750 nM | IC50 [2]: > 10000 nM

Compound: Oc1cc(-c2ncc3c(N4CC5CCC(C4)N5)nc(OCC45CCCCN4CCC5)nc3c2F)c2ccccc2c1 (racemic)
IC50 [1]: 12 nM | IC50 [2]: 650 nM
